Source: PubChem
TAAR1 ag: human TAAR1 agonism | CHO RD-HGA16 TAAR1, Fluo-8 calcium fluorescence; vehicle wells 0%, saturating PEA agonist 100% | activation, % at 3 µM | actives 0.99% (n = 360,000) | AID 624467;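 active = activation above the mean activation of all test compounds in the run plus 3 SD, cut at about 38% in these data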
Target sequence (Q96RJ0 whole entry, looked up): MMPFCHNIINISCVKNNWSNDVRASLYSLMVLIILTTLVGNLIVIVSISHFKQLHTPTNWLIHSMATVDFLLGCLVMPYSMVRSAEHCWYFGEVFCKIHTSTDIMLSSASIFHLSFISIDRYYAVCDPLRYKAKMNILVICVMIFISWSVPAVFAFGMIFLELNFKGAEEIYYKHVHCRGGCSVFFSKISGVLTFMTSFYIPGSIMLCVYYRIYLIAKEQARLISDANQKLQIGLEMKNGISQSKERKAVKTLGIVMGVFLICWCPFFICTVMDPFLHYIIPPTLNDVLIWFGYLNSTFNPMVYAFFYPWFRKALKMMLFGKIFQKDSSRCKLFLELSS
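Signal – calcium-sensitive Fluo-8 signal, excitation 470-495, emission 515-575 nm · System – RD-HGA16 (CHO) cells co-expressing Gα16 and hTAAR1 · Incubation – 17-24 h seeding, 75 min 37 °C dye, 30 min RT · Compound dosing – 3 µM single concentration · Repeats – no replicates (n 1)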
TAAR1 antag: antagonists of human TAAR1; actives 1.5% (n = 360,000); CHO RD-HGA16 TAAR1, Fluo-8 calcium fluorescence, antagonist; AID 624466; inhibition, % at 3 µM; Q96RJ0;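 active = inhibition above a per-plate cutoff, the mean inhibition of test compounds on that plate plus 3 SD, cut at about 49% in these data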;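 also: 0% = DMSO plus EC80 beta-PEA response and 100% = DMSO alone without agonist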
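Test system: hTAAR1-expressing CHO RD-HGA16 cells, Gα16-coupled; Probe or stimulus: EC80 β-phenethylamine stimulus; Compound dosing: single nominal final test compound concentration of 3 µM; Timing: 140 s kinetic read after compound, 140 s after agonist; Signal: Fluo-8 calcium-sensitive fluorescence; Measure: % inhibition of agonist calcium response; Controls: DMSO and EC80 PEA controls.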
GalR3 antagonist: blocks the human galanin receptor 3; O60755; HEK293 GalR3-CNG cAMP membrane potential fluorescence; galR3 body fused to GalR1 C-terminus; inhibition, % at 3 µM; actives 0.44% (n = 360,000); AID 651719;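 active = inhibition above the screen-wide average plus 3 SD, cut at about 13% in these data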;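 also: forskolin and galanin both at EC90 stimulate the cells; cAMP rise reported by CNG channel membrane potential dye signal; 0% = forskolin plus galanin with DMSO and 100% = forskolin alone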
Target sequence (O60755 1-299 limits assumed): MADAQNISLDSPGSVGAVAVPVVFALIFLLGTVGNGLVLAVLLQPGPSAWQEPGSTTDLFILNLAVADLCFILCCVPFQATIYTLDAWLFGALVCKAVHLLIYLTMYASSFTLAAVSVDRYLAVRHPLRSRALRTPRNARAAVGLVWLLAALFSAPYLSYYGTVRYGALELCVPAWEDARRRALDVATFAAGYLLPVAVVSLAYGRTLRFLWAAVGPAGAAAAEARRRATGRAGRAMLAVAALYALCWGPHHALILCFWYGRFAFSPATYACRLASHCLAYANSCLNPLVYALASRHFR
CHO parental Ca: signal in parental CHO cells, OX1R antagonist counter-screen; AID 463079; actives 0.63% (n = 330,000); parental CHO-K1, ATP-induced calcium, Fluo-8 fluorescence; inhibition, % at 5.6 µM;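 active = inhibition above that plate's mean sample inhibition plus 3 SD, cut at about 26% in these data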;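 also: 0% = ATP-challenged DMSO wells and 100% = DMSO wells without ATP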
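Test system: parental CHO cells; detection: calcium-sensitive Fluo-8 fluorescence; evaluation: percent inhibition of calcium signal; also added: ATP as calcium-mobilizing challenge; repeats: one well per compound; control set: ATP-challenged DMSO wells low, unchallenged DMSO wells high; compound: single nominal dose of 5.6 µM per compound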
OX1R antag-1: antagonists of human orexin 1 receptor (OX1R) | OX1R-expressing cells, FRET antagonist read-out | actives 1.8% (n = 330,000) | inhibition, % at 6.6 µM | O43613; in the data active = inhibition mostly above about 38%, no sharp cut-off; inactive = mostly below about 40%;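 also: 0% = agonist challenge alone and 100% = reference antagonist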
OX1R antag-2: antagonists of human orexin 1 receptor. CHO/OX1R cells, Fluo-8 calcium fluorescence, orexin A. inhibition, % at 5 µM. actives 0.43% (n = 330,000). AID 434989;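 active = inhibition above its plate's threshold, mean inhibition of all tested compounds on the plate plus 3 SD, cut at about 37% in these data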;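 also: 0% = orexin A challenge wells and 100% = SB-334867-A antagonist wells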
TAAR1 ag conf: confirmation of human TAAR1 agonists | AID 651783 | shares compounds with TAAR1 ag | CHO RD-HGA16 TAAR1, Fluo-8 calcium fluorescence; scaled: DMSO 0%, maximal phenethylamine 100% | activation, % at 3 µM | actives 82% (n = 2,400);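 active = activation above a cutoff set at the run's mean compound activation plus 3 SD, cut at about 39% in these data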
Ga16 ag counter: nonselective agonism, TAAR1 counter-screen; shares compounds with TAAR1 ag; activation, % at 3 µM; CHO-Ga16 parental, Fluo-8 calcium fluorescence; normalized to maximal ATP response, DMSO zero; actives 50% (n = 2,400);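 active = activation above the run cutoff, the mean activation over all tested wells plus 3 SD, cut at about 12% in these data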;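 also: 0% = DMSO wells and 100% = maximal ATP response on the peak over basal ratio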
TAAR1 desens: counter-screen for human TAAR1 agonists: agonists that desensitize TAAR1 | shares compounds with TAAR1 ag | CHO RD-HGA16 hTAAR1, Fluo-8 calcium, beta-PEA response inhibition | inhibition, % at 3 µM | actives 46% (n = 2,400) | AID 651951;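 active = inhibition above the run cutoff, the mean inhibition of all test compounds plus 3 SD, cut at about 49% in these data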;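 also: beta-PEA stimulus applied at its EC80; loss of beta-PEA calcium signal after compound pretreatment read as receptor desensitization; 0% = DMSO with beta-PEA at EC80 and 100% = DMSO alone without agonist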
Ga16 nonsel ant: counter-screen for TAAR1 agonists: nonselective Ga16 antagonists. actives 39% (n = 2,400). shares compounds with TAAR1 ag. inhibition, % at 3 µM. CHO-Ga16 ATP-induced calcium, Fluo-8 fluorescence;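 active = inhibition above the plate's mean compound inhibition plus 3 SD, computed per plate, cut at about 22% in these data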;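 also: 0% = EC80 ATP with DMSO and 100% = DMSO wells without ATP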
An asterisk follows results filed as active; · = not tested or not shown. Most compounds without a hit are left out; they make up all but 4.2% or so of the library.

SMILES	TAAR1 ag	TAAR1 antag	GalR3 antagonist	CHO parental Ca	OX1R antag-1	OX1R antag-2	TAAR1 ag conf	Ga16 ag counter	TAAR1 desens	Ga16 nonsel ant
O=C1Nc2ccccc2C(=O)C1(Cl)Cc1ccccc1 (stereo not drawn)	47*	9	-1	-11	23	10	17	8	24	7
O=C(NCCc1ccccc1)C1CCCN(S(=O)(=O)c2cccc3nonc23)C1 (stereo not drawn)	9	3	0	-2	27	-18	·	·	·	·
Cc1nn(CC(=O)NCCc2cccs2)c(=O)c2cc3ccccc3n12	48*	-5	-3	-20	11	-34	38*	-1	1	5
COc1ccc(NC(=O)CSc2nc(N)c(NC(=O)c3ccccc3F)c(=O)[nH]2)cc1	5	-20	-1	0	4	2	·	·	·	·
COC(=O)c1cccc(CN2C(=O)C(C)Sc3ccc(C)cc32)c1 (stereo not drawn)	3	41	-2	·	·	·	·	·	·	·
COc1cccc(-c2c(C(=O)N/N=C(\C)c3ccco3)nnn2-c2nonc2N)c1	115*	17	-8	-9	9	-30	128*	88*	49*	18
COc1ccc(S(=O)(=O)Nc2ccc(Cc3ccncc3)cc2)cc1OC	6	20	-9	16	23	-3	·	·	·	·
CCN(CC)CCN(C)C(=O)CCc1nnc(-c2ccc(C)s2)o1	2	-1	-3	-7	16	-7	·	·	·	·
CCc1nc(N)c(C#N)c(-c2ccco2)c1C	81*	-18	-3	-2	30	-9	4	3	2	3
CCNC(=O)CSc1nnc(-c2cccc(S(=O)(=O)N(CC)CC)c2)n1CCc1ccccc1	10	1	-7	-20	10	-10	·	·	·	·
O=[N+]([O-])c1ccc(-c2csc(COc3ccccc3)n2)cc1	-1	6	-1	·	·	·	·	·	·	·
NC(=O)C1CCN(C(=O)CN2CCCc3ccccc32)CC1	11	0	0	-4	19	-12	·	·	·	·
CC(C)NC(=S)NC(=O)c1ccc(-c2ccccc2)cc1	49*	-4	2	-19	8	-26	26	11	14	16
NC(Cc1ccc(F)cc1)c1csc(Nc2nccc(C(F)(F)F)n2)n1 (stereo not drawn)	72*	27	-3	·	·	·	86*	54*	56*	55*
Nc1ccn([C@@H]2O[C@H](C(=O)N3CCN(C(=O)C(F)(F)F)CC3)[C@@H](O)[C@H]2O)c(=O)n1	1	-19	-9	·	·	·	·	·	·	·
COc1cccc(Nc2nc(C(C)N)cs2)n1 (stereo not drawn)	85*	77*	-7	·	·	·	94*	1	79*	6
Cc1ccc(OCc2nnc(SCC(=O)Nc3sc(C)c(C)c3C#N)n2C)cc1	54*	46	-4	1	12	6	10	2	20	5
Cc1c(NC(=O)COC(=O)c2cc(-c3cccc4ccccc34)nc3ccccc23)c(=O)n(-c2ccccc2)n1C	0	19	-5	-15	6	-33	·	·	·	·
Cc1c(C(=O)NCCc2ccccc2)oc2ccc(S(=O)(=O)N3CCC4(CC3)OCCO4)cc12	93*	77*	-2	-5	53	27	92*	12*	89*	36*
CN(C)C(=S)Nc1cccc(C(F)(F)F)c1	2	-4	-6	-3	35	-7	·	·	·	·
Cc1ccc2c(c1)c1c3n2CCN(CCC#N)C3CCC1 (stereo not drawn)	-1	-10	-4	·	·	·	·	·	·	·
Cc1cc(C(=O)Nc2cccc(O)c2)c(C)o1	50*	0	-6	0	1	17	50*	17*	3	5
COCCNS(=O)(=O)c1ccc(F)c(OC)c1	9	-1	-5	-2	1	-12	·	·	·	·
O=c1ccc2cc(S(=O)(=O)N3CCOCC3)ccc2o1	12	10	-1	-3	13	-10	·	·	·	·
Cc1ccc(S(=O)(=O)NC(=O)Nc2cccc([N+](=O)[O-])c2)cc1	0	-6	-7	4	20	-10	·	·	·	·
SMILES	TAAR1 ag	TAAR1 antag	GalR3 antagonist	CHO parental Ca	OX1R antag-1	OX1R antag-2	TAAR1 ag conf	Ga16 ag counter	TAAR1 desens	Ga16 nonsel ant
COc1cc(OC)c(OC)cc1CCC(C)NCCC(c1ccccc1)c1ccccc1 (stereo not drawn)	52*	23	-14	-1	4	-21	48*	19*	39	25*
CC1OC2CC(=O)OC2C2=C1C(=O)c1c(O)cccc1C2=O (stereo not drawn)	64*	58*	-10	·	·	·	69*	41*	71*	62*
c1cc2c(cc1C1CCCCC1)c1c3n2CCN=C3CCC1	66*	44	-1	2	2	-9	59*	24*	39	17
O=C(Nc1ccccc1)c1nnsc1S(=O)c1ccc(Cl)cc1 (stereo not drawn)	68*	96*	1	25	33	25	49*	23*	81*	38*
Cc1ccc(CCNC(=O)C2CCN(S(=O)(=O)c3cccc4nsnc34)CC2)cc1	77*	56*	-1	-9	21	-23	1	4	16	19
Cc1cc(-c2ccccc2)n[nH]1	1	0	-5	-20	21	-1	·	·	·	·
CN(C)c1ccc(CNc2nc(-c3ccccc3)nn2S(C)(=O)=O)cc1	3	9	-4	-22	4	-15	·	·	·	·
Nc1nc(N)c(N=O)c(Nc2cccc(Cl)c2)n1	68*	-16	-6	·	·	·	128*	48*	53*	-5
COc1ccc(-c2nc(CS(=O)(=O)CC(=O)NCc3ccccc3Br)c(C)o2)cc1	-1	-2	·	-15	4	-9	·	·	·	·
O=C(/C=C/C(=O)N1CCc2ccccc2C1)N1CCc2ccccc2C1	82*	47	-9	-12	5	-30	87*	3	58*	8
